Reference: ChEMBL document CHEMBL2346497, “Synthesis of novel cognition enhancers with pyrazolo[5,1-c][1,2,4]benzotriazine core acting at γ-aminobutyric acid type A (GABA(A)) receptor” (Bioorg Med Chem, 2013)
pKi: −log10 of the molar value. Active and inactive are the calls of the source. The rule behind the calls is not given here.

Tests used:
[1] = Displacement of [3H]Ro15-1788 from GABA-A receptor benzodiazepine binding site in bovine cerebral cortex membranes after 1 hr; assay type: cell membranes, Bos taurus, Membrane
Mus musculus [2] = assay: Anticonvulsant activity in CD1 albino mouse assessed as protection against pentylenetetrazole-induced convulsions at 10 mg/kg, po administered 30 mins prior to pentylenetetrazole challenge measured over 30 mins (reference value: 7.1%); assay type: functional
Mus musculus [3] = assay: Neurotoxicity in CD1 albino mouse assessed as decrease in number of falls from rotating rod at 30 mg/kg, po by rota-rod test relative to control; assay type: toxicity, organism-based; design: dose 30 mg/kg, route oral; conditions: in vivo, TDE = time-dependent effect
How it was run: (§1)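 Motor coordination was tested on a rota-rod turning at 24 rpm in male CD-1 mice dosed po in 1% CMC. Falls within 30 s were counted at a pretest and at 15, 30, 45 and 60 min after dosing. Each value is the mean of five mice, compared with CMC-treated controls.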

Mus musculus [4] = assay: Anxiolytic activity in CD1 albino mouse assessed as increase in time spent in illuminated side at 10 to 30 mg/kg, po administered 30 mins prior to testing measured for 5 mins by light-dark box test; assay type: functional, organism-based
How it was run: (§2)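 Light/dark box: two equal acrylic compartments, one lit by a 60 W lamp, joined by a floor-level opening. Male CD-1 mice were dosed po in 1% CMC 30 min before the test, then placed in the centre of the lit side facing away from the dark side. Over 5 min, transfers and time in the light side were recorded, n = 8 mice per group.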

Rattus norvegicus [5] = assay: Procognitive effect in Harlan Wistar rat assessed as decrease in exploring time of unfamiliar rat during social investigatory behaviour at 10 mg/kg, po administered 30 mins prior to testing measured for 5 mins by social learning test relative to control; assay type: functional, organism-based; design: dose 10 mg/kg
Rattus norvegicus [6] = assay: Procognitive effect in Harlan Wistar rat assessed as exploring time of familiar rat during social investigatory behaviour at 10 mg/kg, po administered 30 mins prior to testing measured for 5 mins by social learning test (reference value: 27.6 secs); assay type: functional
Mus musculus [7] = assay: Antiamnesic activity in CD1 albino mouse assessed as reversal of scopolamine-induced amnesia at 1 mg/kg, po administered 30 mins prior to scopolamine challenge measured after 24 hrs by passive avoidance test; assay type: functional, organism-based; design: dose 1 mg/kg
How it was run: (§3)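 Step-through passive avoidance in male CD-1 mice (22–24 g). Test drugs were given po, suspended in 1% carboxymethylcellulose at 10 ml/kg, 30 min before the training session. For the antiamnesic arm, scopolamine 1.5 mg/kg was injected immediately after punishment. Retention latency was compared with CMC-treated controls, n = 10–12 mice per group.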

Mus musculus [8] = assay: Cognitive enhancing effect in CD1 albino mouse assessed as increase in retention latency at 1 to 10 mg/kg, po administered 30 mins prior to testing measured after 24 hrs by passive avoidance test relative to control; assay type: functional, organism-based; how it was run: as §3
Mus musculus [9] = assay: Antiamnesic activity in CD1 albino mouse assessed as reversal of scopolamine-induced amnesia at 3 mg/kg, po administered 30 mins prior to scopolamine challenge measured after 24 hrs by passive avoidance test; assay type: functional, organism-based; design: dose 3 mg/kg
Mus musculus [10] = assay: Cognitive enhancing effect in CD1 albino mouse assessed as increase in retention latency at 3 to 30 mg/kg, po administered 30 mins prior to testing measured after 24 hrs by passive avoidance test relative to control; assay type: functional, organism-based; how it was run: as §3
Bos taurus = species on record: Bos taurus; assay: Displacement of [3H]Ro15-1788 from GABA-A receptor benzodiazepine binding site in bovine cerebral cortex membranes at 10 uM after 1 hr; assay type: cell membranes; conditions: Membrane
Rattus norvegicus [11] = assay: Procognitive effect in Harlan Wistar rat assessed as decrease in exploring time of unfamiliar rat during social investigatory behaviour at 30 mg/kg, po administered 30 mins prior to testing measured for 5 mins by social learning test relative to control; assay type: functional, organism-based; design: dose 30 mg/kg
Rattus norvegicus [12] = assay: Procognitive effect in Harlan Wistar rat assessed as exploring time of familiar rat during social investigatory behaviour at 30 mg/kg, po administered 30 mins prior to testing measured for 5 mins by social learning test (reference value: 27.6 secs); assay type: functional
Mus musculus [13] = assay: Anxiolytic activity in CD1 albino mouse assessed as increase in time spent in illuminated side at 30 mg/kg, po administered 30 mins prior to testing measured for 5 mins by light-dark box test; assay type: functional, organism-based; design: dose 30 mg/kg; how it was run: as §2
Rattus norvegicus [14] = assay: Procognitive effect in Harlan Wistar rat assessed as decrease in exploring time of unfamiliar rat during social investigatory behaviour at 10 to 100 mg/kg, po administered 30 mins prior to testing measured for 5 mins by social learning test relative to control; assay type: functional, organism-based
Rattus norvegicus [15] = assay: Procognitive effect in Harlan Wistar rat assessed as exploring time of familiar rat during social investigatory behaviour at 100 mg/kg, po administered 30 mins prior to testing measured for 5 mins by social learning test (reference value: 27.6 secs); assay type: functional
Mus musculus [16] = assay: Cognitive enhancing effect in CD1 albino mouse assessed as increase in retention latency at 1 to 100 mg/kg, po administered 30 mins prior to testing measured after 24 hrs by passive avoidance test relative to control; assay type: functional, organism-based; how it was run: as §3
Mus musculus [17] = assay: Neurotoxicity in CD1 albino mouse assessed as decrease in number of falls from rotating rod at 10 mg/kg, po by rota-rod test relative to control; assay type: toxicity, organism-based; design: dose 10 mg/kg, route oral; conditions: in vivo, TDE = time-dependent effect; how it was run: as §1
Mus musculus [18] = assay: Anxiolytic activity in CD1 albino mouse assessed as increase in time spent in illuminated side at 10 mg/kg, po administered 30 mins prior to testing measured for 5 mins by light-dark box test in presence of flumazenil; assay type: functional, organism-based; design: dose 10 mg/kg
How it was run: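 This is the mouse light/dark box (male CD-1, 22–24 g) with flumazenil added at 100 mg/kg po. Drugs were suspended in 1% CMC and given po at 10 ml/kg, 30 min before testing. Mice started in the centre of the lit side and explored for 5 min. Transfers and time in the light side were scored. Values are means of eight mice, compared with flumazenil-treated mice.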

Mus musculus [19] = assay: Anxiolytic activity in CD1 albino mouse assessed as increase in time spent in illuminated side at 10 mg/kg, po administered 30 mins prior to testing measured for 5 mins by light-dark box test; assay type: functional, organism-based; design: dose 10 mg/kg
How it was run: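 Male CD-1 mice (22–24 g) were dosed po at 10 ml/kg with drug suspended in 1% carboxymethylcellulose, 30 min before the test. Each mouse was placed in the centre of the lit compartment of a two-compartment light/dark box, facing away from the dark side, and explored for 5 min. Transfers and time in the light side were recorded. Values are means of eight mice, analysed by ANOVA with Scheffé post-hoc.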

Mus musculus [20] = assay: Cognitive enhancing effect in CD1 albino mouse assessed as increase in retention latency at 1 to 30 mg/kg, po administered 30 mins prior to testing measured after 24 hrs by passive avoidance test relative to control; assay type: functional, organism-based; how it was run: as §3

SMILES: Cc1cnn2c1n[n+]([O-])c1ccc(OCc3ccco3)cc12
- pKi [1]: 7.51

SMILES: [O-][n+]1ccc(COc2ccc3c(c2)n2ncc(I)c2n[n+]3[O-])cc1
- pKi [1]: 7.69

SMILES: Cc1cnn2c1n[n+]([O-])c1ccc(Cl)cc12
- pKi [1]: 6.50

SMILES: [O-][n+]1nc2c(-c3ncn[nH]3)cnn2c2cc(OCc3ccccc3)ccc21
- pKi [1]: 6.49
- Activity (Mus musculus [2]): 0%
- Activity (Mus musculus [3]): tde
- Activity (Mus musculus [4]): Active
- Activity (Rattus norvegicus [5]): inactive
- Time (Rattus norvegicus [6]): 40.3 s
- Activity (Mus musculus [7]): Active
- Activity (Mus musculus [8]): Active

SMILES: Cc1cnn2c1n[n+]([O-])c1ccc(OCc3ccnc(Cl)c3)cc12
- pKi [1]: 8.13

SMILES: [O-][n+]1nc2c(I)cnn2c2cc(NCc3ccco3)ccc21
- pKi [1]: 9.64

SMILES: [O-][n+]1nc2c(I)cnn2c2cc(NCc3ccccn3)ccc21
- pKi [1]: 9.14

SMILES: NC(=O)c1cnn2c1n[n+]([O-])c1ccc(OCc3cccs3)cc12
- pKi [1]: 6.02

SMILES: Cc1noc(-c2cnn3c2n[n+]([O-])c2ccc(OCc4ccncc4)cc23)n1
- pKi [1]: 6.34
- Activity (Mus musculus [2]): 10%
- Activity (Mus musculus [3]): tde
- Activity (Mus musculus [4]): Active
- Activity (Rattus norvegicus [5]): inactive
- Time (Rattus norvegicus [6]): 44.6 s
- Activity (Mus musculus [9]): Active
- Activity (Mus musculus [10]): Active

SMILES: CN(C)/C=N/C(=O)c1cnn2c1n[n+]([O-])c1ccc(OCc3cccs3)cc12
- pKi [1]: 6.21

SMILES: Cn1ncnc1-c1cnn2c1n[n+]([O-])c1ccc(OCc3ccccc3)cc12
- inhibition (Bos taurus): 46%

SMILES: Cc1cnn2c1nnc1ccc(Cl)cc12
- pKi [1]: 6.40

SMILES: [O-][n+]1nc2c(-c3ncn[nH]3)cnn2c2cc(OCc3ccncc3)ccc21
- pKi [1]: 6.77

SMILES: NC(=O)CN1CCCC1=O [PIRACETAM]
- Activity (Rattus norvegicus [11]): inactive
- Time (Rattus norvegicus [12]): 46.3 s

SMILES: [O-][n+]1nc2c(I)cnn2c2cc(NCc3ccncc3)ccc21
- pKi [1]: 9.48

SMILES: NC(=O)c1cnn2c1n[n+]([O-])c1ccc(OCc3ccncc3)cc12
- pKi [1]: 5.92

SMILES: Cc1noc(-c2cnn3c2n[n+]([O-])c2ccc(OCc4cccs4)cc23)n1
- pKi [1]: 5.79

SMILES: NC(=O)c1cnn2c1n[n+]([O-])c1ccc(OCc3ccccc3)cc12
- pKi [1]: 6.49

SMILES: CN(C)/C=N/C(=O)c1cnn2c1n[n+]([O-])c1ccc(OCc3ccccc3)cc12
- pKi [1]: 7.06

SMILES: [O-][n+]1nc2c(I)cnn2c2cc(OCc3cccs3)ccc21
- Activity (Mus musculus [2]): 0%
- Activity (Mus musculus [3]): tde
- Activity (Mus musculus [13]): Active
- Activity (Rattus norvegicus [14]): inactive
- Time (Rattus norvegicus [15]): 41.9 s
- Time (Rattus norvegicus [12]): 42.3 s
- Time (Rattus norvegicus [6]): 32.5 s
- Activity (Mus musculus [7]): Active
- Activity (Mus musculus [16]): Active

SMILES: CN1C(=O)CN=C(c2ccccc2)c2cc(Cl)ccc21 [DIAZEPAM]
- Activity (Mus musculus [2]): 100%
- Activity (Mus musculus [17]): tde
- Activity (Mus musculus [18]): inactive
- Activity (Mus musculus [19]): Active

SMILES: Cc1noc(-c2cnn3c2n[n+]([O-])c2ccc(OCc4ccccc4)cc23)n1
- pKi [1]: 7.15
- Activity (Mus musculus [2]): 10%
- Activity (Mus musculus [3]): tde
- Activity (Mus musculus [4]): Active
- Activity (Rattus norvegicus [5]): inactive
- Time (Rattus norvegicus [6]): 43.1 s
- Activity (Mus musculus [7]): Active
- Activity (Mus musculus [20]): Active

SMILES: Cn1cnc(-c2cnn3c2n[n+]([O-])c2ccc(OCc4ccccc4)cc23)n1
- inhibition (Bos taurus): 50%

SMILES: CN(C)/C=N/C(=O)c1cnn2c1n[n+]([O-])c1ccc(OCc3ccncc3)cc12
- pKi [1]: 6.29
